Results as given in ChEMBL document CHEMBL1154430, “Synthesis, characterization and pharmacological evaluation of amide prodrugs of ketorolac” (Eur J Med Chem, 2008).

Key:
[1] = Solubility in water; format: physicochemical; conditions: buffer
Rattus norvegicus [2] = experiment: Analgesic activity in po dosed Wistar rat […] assessed as reaction time for tail withdrawal at dose equivalent to 1.2 mg/kg of ketorolac after 30 mins by tail flick method; format: functional
Outline: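 Wistar rats, 100–200 g, groups of three. Tail-flick test on a […] analgesiometer with a thermal stimulus. Current set so that more than 90% of rats flick within 5–9 s, and slow responders rejected. Dose equivalent to 1.2 mg/kg given orally in 1% sodium carboxymethylcellulose suspension. %Analgesia = [1 − […]]×100, from reaction times before (T₁) and after (T₂) dosing.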

Rattus norvegicus [3] = experiment: Antiinflammatory activity against carrageenan-induced paw edema in po dosed Wistar rat at dose equivalent to 2.5 mg/kg ketorolac after 2 hrs; format: functional
Outline: (§1)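 Wistar albino rats, 100–200 g, seven groups of three including control and standard. Initial right hind paw volume measured by plethysmometer before dosing. Oral dose in 1% CMC suspension, prodrugs equivalent to 2.5 mg/kg ketorolac. Anti-inflammatory activity reported as percentage at 2 and 6 h after administration.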

[4] = Chloroform-acidic buffer partition coefficient, log K at pH 1.4; format: physicochemical
[5] = Metabolic stability in stimulated intestinal fluid assessed as half life at 10 mg by HPLC; format: ADME; conditions: simulated intestinal fluid
Outline: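 10 mg in 2 mL acetonitrile added to 88 mL SIF (pH 7.4). Aliquots chilled in freezing mixture to arrest hydrolysis, vortexed 5 min and centrifuged 5 min. Supernatant analysed on C18 reversed-phase HPLC (acetonitrile:water 50:50), UV at 247 nm.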

[6] = Chloroform-PBS partition coefficient, log K at pH 7.4; format: physicochemical
Rattus norvegicus [7] = experiment: Antiinflammatory activity against carrageenan-induced paw edema in po dosed Wistar rat at dose equivalent to 2.5 mg/kg ketorolac after 6 hrs; format: functional; outline: as §1
[8] = Solubility in 1.0N HCl; format: physicochemical; conditions: buffer
[9] = Metabolic stability in human plasma assessed as half life at 10 mg by HPLC; format: ADME, cell-free
Outline: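 10 mg in 2 mL acetonitrile added to 88 mL 80% human plasma (80:20 plasma:phosphate buffer pH 7.4) at 37 ± 0.5 °C. Samples taken at 10, 20, 30, 40, 50 and 60 min and chilled in freezing mixture to stop hydrolysis. Then vortexed 5 min, centrifuged, and supernatant run on C18 reversed-phase HPLC (acetonitrile:water 50:50), UV at 247 nm.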

[10] = Protein binding in plasma in pH 7.4 at 20 ug/ml by spectrophotometry; format: ADME, cell-free; conditions: read-out: PB (converted)
Outline: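 Prodrug solution in PBS pH 7.4. Membrane washed with distilled water, then with pH 7.4 buffer, before use. Withdrawn samples diluted with 1 mL phosphate buffer and prodrug concentration measured spectrophotometrically.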

Rattus norvegicus [11] = experiment: Gastrointestinal toxicity in Wistar rat assessed as ulcerogenic indicates at dose equivalent to 1.2 mg/kg of ketorolac orally administered for 5 days; format: organism-based; design: dose 1.2 mg/kg, route oral; conditions: in vivo, po, 120 h
Outline: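 Male Wistar rats, 130–150 g, groups of three including control and standard. Suspended in 2% w/v acacia and given orally at dose equivalent to 1.2 mg/kg ketorolac daily for 5 days. Rats fasted after the last dose, then decapitated. Stomach opened and washed, and lesions larger than 0.5 mm counted visually under a 2× binocular magnifier.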

Rattus norvegicus [12] = experiment: Antiinflammatory activity against carrageenan-induced paw edema in Wistar rat at 2.5 mg/kg, po after 6 hrs; format: functional; outline: as §1
Rattus norvegicus [13] = experiment: Antiinflammatory activity against carrageenan-induced paw edema in Wistar rat at 2.5 mg/kg, po after 2 hrs; format: functional; outline: as §1
[14] = Solubility in 0.1 N NaOH; format: physicochemical
[15] = chloroform/acidic buffer, pH 1.4

For CCOC(=O)C(Cc1ccccc1)NC(=O)C1CCn2c(C(=O)c3ccccc3)ccc21 (racemic), the solubility [1] was “Insoluble”, the Activity (Rattus norvegicus [2]) was 54% and the Activity (Rattus norvegicus [3]) was 44%. The K [4, 15] was 504.05, the half-life [5] was 2.13 h and the K ([6]; chloroform/PBS, pH 7.4) was 23.18. For the same compound, the Activity (Rattus norvegicus [7]) was 49%, the solubility [8] was “Insoluble” and the half-life [9] was 0.45 h. For the same compound, the fraction unbound at 20 ug/ml [10] was 0.55.
In the case of CCOC(=O)CCNC(=O)C1CCn2c(C(=O)c3ccccc3)ccc21 (racemic), the solubility [1] is reported as “Insoluble”, the Activity (Rattus norvegicus [3]) is reported as 33% and the K [4, 15] is reported as 250.25. For the same compound, the half-life [5] was 2.67 h, the K ([6]; chloroform/PBS, pH 7.4) was 15.33 and the Activity (Rattus norvegicus [7]) was 49%. The solubility [8] was “Insoluble”, the half-life [9] was 0.882 h and the fraction unbound at 20 ug/ml [10] was 0.621.
With CCOC(=O)C(CC(C)C)NC(=O)C1CCn2c(C(=O)c3ccccc3)ccc21 (racemic) the solubility [1] was “Insoluble”, the Activity (Rattus norvegicus [2]) was 26% and the Activity (Rattus norvegicus [3]) was 27%. For the same compound, the K [4, 15] was 640, the half-life [5] was 2.67 h and the K ([6]; chloroform/PBS, pH 7.4) was 23.09. For the same compound, the Activity (Rattus norvegicus [7]) was 43%, the solubility [8] was “Insoluble” and the half-life [9] was 1.02 h. It also gave a fraction unbound at 20 ug/ml [10] of 0.55.
For CCOC(=O)CC(NC(=O)C1CCn2c(C(=O)c3ccccc3)ccc21)C(=O)OCC (racemic), the solubility [1] was “Insoluble”, the Activity (Rattus norvegicus [2]) was 54% and the Activity (Rattus norvegicus [3]) was 44%. The K [4, 15] was 330.12, the half-life [5] was 2.13 h and the K ([6]; chloroform/PBS, pH 7.4) was 18.26. The Activity (Rattus norvegicus [7]) was 57.72%, the solubility [8] was “Insoluble” and the half-life [9] was 0.45 h. It also gave a fraction unbound at 20 ug/ml [10] of 0.55.
For O=C(c1ccccc1)c1ccc2n1CCC2C(=O)O (stereo unspecified) [KETOROLAC], the K [4, 15] was 75.62, the K ([6]; chloroform/PBS, pH 7.4) was 6.022 and the UI (Rattus norvegicus [11]) was 23.2. For the same compound, the Activity (Rattus norvegicus [12]) was 54.21%, the solubility [8] was “Insoluble” and the Activity (Rattus norvegicus [13]) was 64.24%. The solubility [14] was “Soluble”.
With CCOC(=O)C(NC(=O)C1CCn2c(C(=O)c3ccccc3)ccc21)C(C)CC (racemic) the solubility [1] was “Insoluble”, the Activity (Rattus norvegicus [2]) was 36% and the Activity (Rattus norvegicus [3]) was 33%. For the same compound, the K [4, 15] was 656.8, the half-life [5] was 2.13 h and the K ([6]; chloroform/PBS, pH 7.4) was 23.87. For the same compound, the Activity (Rattus norvegicus [7]) was 49%, the solubility [8] was “Insoluble” and the half-life [9] was 0.65 h. It also gave a fraction unbound at 20 ug/ml [10] of 0.55.
In the case of CCOC(=O)C(NC(=O)C1CCn2c(C(=O)c3ccccc3)ccc21)C(C)C (racemic), the solubility [1] is reported as “Insoluble”, the Activity (Rattus norvegicus [2]) is reported as 36% and the Activity (Rattus norvegicus [3]) is reported as 33%. The K [4, 15] was 380.6, the half-life [5] was 2.67 h and the K ([6]; chloroform/PBS, pH 7.4) was 20. For the same compound, the Activity (Rattus norvegicus [7]) was 49%, the solubility [8] was “Insoluble” and the half-life [9] was 0.65 h. For the same compound, the fraction unbound at 20 ug/ml [10] was 0.55.
With CCOC(=O)C(Cc1c[nH]c2ccccc12)NC(=O)C1CCn2c(C(=O)c3ccccc3)ccc21 (racemic) the solubility [1] was “Insoluble”, the Activity (Rattus norvegicus [2]) was 26% and the Activity (Rattus norvegicus [3]) was 27%. It also gave a K [4] of 429.9, a half-life [5] of 2.98 h and a K [6] of 21.42. The Activity (Rattus norvegicus [7]) was 43%, the solubility [8] was “Insoluble” and the half-life [9] was 0.825 h. For the same compound, the fraction unbound at 20 ug/ml [10] was 0.55.
For CCOC(=O)C(C)NC(=O)C1CCn2c(C(=O)c3ccccc3)ccc21 (racemic), the solubility [1] was “Insoluble”, the Activity (Rattus norvegicus [2]) was 26% and the Activity (Rattus norvegicus [3]) was 27%. The K [4, 15] was 256.73, the half-life [5] was 2.67 h and the K ([6]; chloroform/PBS, pH 7.4) was 15.61. The Activity (Rattus norvegicus [7]) was 43%, the solubility [8] was “Insoluble” and the half-life [9] was 0.987 h. The fraction unbound at 20 ug/ml [10] was 0.811.
With CCOC(=O)CCC(NC(=O)C1CCn2c(C(=O)c3ccccc3)ccc21)C(=O)OCC (racemic) the solubility [1] was “Insoluble”, the Activity (Rattus norvegicus [2]) was 54% and the Activity (Rattus norvegicus [3]) was 44%. It also gave a K [4, 15] of 319.5, a half-life [5] of 2.13 h and a K ([6]; chloroform/PBS, pH 7.4) of 18.08. The Activity (Rattus norvegicus [7]) was 49%, the solubility [8] was “Insoluble” and the half-life [9] was 0.45 h. It also gave a fraction unbound at 20 ug/ml [10] of 0.55.
For CCOC(=O)CNC(=O)C1CCn2c(C(=O)c3ccccc3)ccc21 (racemic), the solubility [1] was “Insoluble”, the Activity (Rattus norvegicus [2]) was 36% and the Activity (Rattus norvegicus [3]) was 33%. The K [4, 15] was 215.9, the half-life [5] was 2.13 h and the K ([6]; chloroform/PBS, pH 7.4) was 13.81. For the same compound, the Activity (Rattus norvegicus [7]) was 49%, the solubility [8] was “Insoluble” and the half-life [9] was 0.65 h. The fraction unbound at 20 ug/ml [10] was 0.55.
